Active and inactive are the calls of the source. The rule behind the calls is not given here.

We go through 2 compounds from ChEMBL document CHEMBL4190227, “Syntheses, toxicities and anti-inflammation of H2S-donors based on non-steroidal anti-inflammatory drugs” (Eur J Med Chem, 2017).

A short description of data set [1]: Toxicity in AB zebrafish embryo assessed as percentage of embryos alive at 10 uM measured at 120 hrs post fertilization by dissecting light microscopic analysis relative to DMF. The format is organism-based, Danio rerio. Particulars: read-out: Activity. In short, it runs like this: (§1)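 Wild-type AB zebrafish embryos, collected within 1 h of lights-on and washed in E3 medium, were exposed one embryo per well in 200 μL test solution, with plates sealed against evaporation. There were 100 embryos per group, split into three replicate groups. Mortality was recorded at 24–168 hpf. DMF vehicle (1:1000) served as control. Results are mean ± SD of three replicates.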

The species entered for data set [2] is Danio rerio. Description: Toxicity in AB zebrafish embryo assessed as embryonic spontaneous movement frequencies per minute at 10 uM measured at 24 hrs post fertilization by stereoscopic dissecting light microscopic analysis (reference value: 15.9 /min). The format is organism-based. Particulars: in vivo. In short, it runs like this:
(§2)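 AB embryos exposed from 4 to 24 hpf to compound (0.5–20 μM) or DMF vehicle (1:1000); ten embryos per group chosen randomly; spontaneous movement recorded under stereoscopic dissecting microscope, frequency per min counted at 24 hpf; three independent experiments, mean ± SD.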

The species entered for data set [3] is Danio rerio. Description: Toxicity in AB zebrafish embryo assessed as embryonic spontaneous movement frequencies per minute at 20 uM measured at 24 hrs post fertilization by stereoscopic dissecting light microscopic analysis (reference value: 15.9 /min). It counts as organism-based. Particulars: in vivo. In short, it runs like this:
as §2

For data set [4], the species on record is Danio rerio. Description: Toxicity in AB zebrafish embryo assessed as rate of embryo malformation at 0.5 to 20 uM measured at 96 hrs post fertilization by stereoscopic dissecting light microscopic analysis relative to DMF. It counts as organism-based. Particulars: in vivo. In short, it runs like this: (§3)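 AB embryos exposed from 4 hpf through 96 hpf to compound or DMF vehicle (1:1000); malformations scored at 96 hpf under stereoscopic dissecting microscope; 100 embryos per group in three replicates; three independent experiments, mean ± SD.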

Data set [5] deals with RAW264.7. Briefly: (§4) Cytotoxicity against mouse RAW264.7 cells assessed as cell viability at 10 to 100 uM treated for 24 hrs post LPS induction by MTT assay. It counts as cell-based. Conditions: raw264.7, 24 h, 100 µM. In short, it runs like this:
(§5)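 Macrophages in high-glucose DMEM + 10% heat-inactivated FBS, 2 mM glutamine, 37 °C, 5% CO2; exposed 24 h to 10, 50, 100 μM with or without LPS 1 μg/mL; MTT added 4 h, formazan dissolved in DMSO, A570, expressed as % of control; four independent experiments.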
In general terms: Formazan colour is commonly taken as a measure of viable cells.

Data set [6] deals with T1, Nitric oxide synthase, inducible (Mus musculus) (UniProt P29477).
T1 sequence (whole entry): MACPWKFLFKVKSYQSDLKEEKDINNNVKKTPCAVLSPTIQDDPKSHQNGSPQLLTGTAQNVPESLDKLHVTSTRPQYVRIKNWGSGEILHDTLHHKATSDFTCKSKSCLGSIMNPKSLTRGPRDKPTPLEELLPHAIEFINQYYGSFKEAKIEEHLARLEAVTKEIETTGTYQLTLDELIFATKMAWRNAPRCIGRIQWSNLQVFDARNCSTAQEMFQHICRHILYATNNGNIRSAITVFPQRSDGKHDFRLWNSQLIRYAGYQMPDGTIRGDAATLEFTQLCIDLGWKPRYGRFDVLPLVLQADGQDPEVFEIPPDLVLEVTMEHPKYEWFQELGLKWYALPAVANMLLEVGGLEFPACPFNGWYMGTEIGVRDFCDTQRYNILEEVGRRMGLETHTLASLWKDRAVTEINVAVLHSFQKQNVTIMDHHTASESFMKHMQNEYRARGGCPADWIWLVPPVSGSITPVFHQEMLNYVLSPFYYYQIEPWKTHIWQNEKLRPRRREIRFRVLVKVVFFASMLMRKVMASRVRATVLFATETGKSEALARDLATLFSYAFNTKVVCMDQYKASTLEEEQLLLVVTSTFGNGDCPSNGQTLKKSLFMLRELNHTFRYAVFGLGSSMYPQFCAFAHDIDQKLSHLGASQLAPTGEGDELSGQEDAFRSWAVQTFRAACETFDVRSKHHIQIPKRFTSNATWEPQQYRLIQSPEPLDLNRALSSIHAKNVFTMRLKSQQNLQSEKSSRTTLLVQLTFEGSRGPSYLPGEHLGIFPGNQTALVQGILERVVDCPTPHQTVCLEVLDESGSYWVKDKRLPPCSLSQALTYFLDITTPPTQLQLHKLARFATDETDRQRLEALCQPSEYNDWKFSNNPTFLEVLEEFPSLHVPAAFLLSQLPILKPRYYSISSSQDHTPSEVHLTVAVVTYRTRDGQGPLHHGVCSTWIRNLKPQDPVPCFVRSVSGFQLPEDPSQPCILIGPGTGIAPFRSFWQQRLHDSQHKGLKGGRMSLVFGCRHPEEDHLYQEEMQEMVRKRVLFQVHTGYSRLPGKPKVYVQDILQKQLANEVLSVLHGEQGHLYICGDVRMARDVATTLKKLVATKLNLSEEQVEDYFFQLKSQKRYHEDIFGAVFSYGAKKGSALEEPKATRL
Briefly: Inhibition of iNOS in mouse RAW264.7 cells assessed as reduction in LPS-induced NO production at 50 uM administered for 24 hrs post LPS induction by Griess method relative to control. The format is cell-based. In short, it runs like this:
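RAW264.7 cells stimulated with LPS 1 μg/mL for 4 h, then compound (10, 50, 100 μM) for 24 h; culture medium reacted with Griess reagents I and II, absorbance 570 nm; nitrite from sodium nitrite standard curve (0–100 μM in medium); four independent experiments, mean ± SD.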

The subject of data set [7] is RAW264.7. Description: Antiinflammatory activity in mouse RAW264.7 cells assessed as increase in LPS-induced IL10 levels at 100 uM incubated for 24 hrs post LPS induction by ELISA relative to control. It counts as functional. In short, it runs like this: (§6)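 LPS (1 μg/mL) for 4 h, then compound at 10, 50, 100 μM for 24 h; cells lysed in RIPA, spun 12,000×g 10 min, protein normalised by BCA to 0.1 mg/mL; target (TNF-α, HO-1, IL-10 or COX-2) quantified by sandwich ELISA kit with mouse-specific polyclonal antibodies; four independent experiments.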
Background: ELISA stands for enzyme-linked immunosorbent assay.

Data set [8] concerns RAW264.7. Description: Inhibition of LPS-induced COX2 expression in mouse RAW264.7 cells at 10 to 100 uM incubated for 24 hrs post LPS induction by ELISA. It counts as functional, cell-based. In short, it runs like this:
as §6

In data set [9] the test system is RAW264.7. Briefly: (§7) Cytotoxicity against mouse RAW264.7 cells assessed as cell viability at 10 to 100 uM treated for 24 hrs in absence of LPS by MTT assay. The format is cell-based. Conditions: raw264.7, 24 h, 100 µM. In short, it runs like this:
as §5

The nature of data set [10]: Toxicity in AB zebrafish embryo assessed as percentage of embryos alive at 5 to 10 uM measured at 120 hrs post fertilization by dissecting light microscopic analysis relative to DMF. The format is organism-based, Danio rerio. Conditions: read-out: Activity. In short, it runs like this: as §1
For data set [11], the species on record is Danio rerio. Briefly: Toxicity in AB zebrafish embryo assessed as increase in embryo malformation measured at 96 hrs post fertilization by stereoscopic dissecting light microscopic analysis. The format is organism-based. Conditions: in vivo. In short, it runs like this:
as §3

The species entered for data set [12] is Danio rerio. Briefly: Toxicity in AB zebrafish embryo assessed as rate of embryo malformation at 20 uM measured at 96 hrs post fertilization by stereoscopic dissecting light microscopic analysis relative to DMF. It counts as organism-based. Particulars: in vivo. In short, it runs like this:
as §3

The species entered for data set [13] is Danio rerio. Briefly: Toxicity in AB zebrafish embryo assessed as vitelline cyst at 0.5 uM measured at 96 hrs post fertilization by stereoscopic dissecting light microscopic analysis. The format is organism-based. Conditions: in vivo. In short, it runs like this:
as §3

For data set [14], the species on record is Danio rerio. Briefly: Toxicity in AB zebrafish embryo assessed as bent spine at 0.5 uM measured at 96 hrs post fertilization by stereoscopic dissecting light microscopic analysis. It counts as organism-based. Particulars: in vivo. In short, it runs like this: as §3
The nature of data set [15]: as §4. The format is cell-based. Particulars: RAW264.7 cells, read-out: Activity. In short, it runs like this: as §5
A short description of data set [16]: as §7. It counts as cell-based. Particulars: RAW264.7 cells, read-out: Activity. In short, it runs like this:
as §5

Take `CC(=O)Nc1ccc(OC(=O)CCCCC2CCSS2)cc1` (configuration not stated): the survival at 120 h, 10 µM in data set [1] is 51%. For the same compound, the Activity in [2] was 13.5 min⁻¹; in data set [3] it was 12.2 min⁻¹; in [4], 3%; in [5], “Non-Toxic”; in [9], “Non-Toxic”. For the same compound, the inhibition (as a rule, the drop in the measured response relative to a control, in per cent) in data set [6] worked out at 60%. In addition, in data set [7], the “fold change (FC)” value is 3. In addition, the inhibition entry in data set [8] was “Active”.
Take `CC(C)Cc1ccc(C(C)C(=O)Oc2ccc(C(N)=S)cc2)cc1` (configuration not stated): in [10], the survival at 120 h, up to 10 µM came to 60%. The Activity entry in data set [11] is reported as “Dose-dependent effect”; in [12] it was 5%; in data set [13], “Toxic”; in data set [14] it was “Toxic”. For the same compound, the viability at 24 h, up to 100 µM in data set [15] and in data set [16] was 70 to 110% throughout. The inhibition entry in data set [8] was “Active”.
